Drawing on ChEMBL document CHEMBL1806362, “Synthesis of some new [1,2,4]triazolo[3,4-b][1,3,4]thiadiazines and [1,2,4]triazolo[3,4-b][1,3,4] thiadiazoles starting from 5-nitro-2-furoic acid and evaluation of their antimicrobial activity” (Bioorg Med Chem, 2011), this text covers MBC, MIC and IC50 for 18 molecules.

Test [1] relates to Staphylococcus aureus. Kind of test: Antibacterial activity against Staphylococcus aureus after 24 hrs by broth dilution method. The format is functional. Put shortly: (§1)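 NCCLS broth dilution in 96-well microtitre plates. Inoculum adjusted with sterile saline to 1.0×10^5 c.f.u./ml. Compounds dissolved in DMSO, with a broth-plus-DMSO solvent control. Incubated 24 h at 37 °C. MIC is the lowest concentration without visible growth. For MBC, clear wells were plated on Mueller Hinton agar for 24 h at 37 °C; MBC is the lowest concentration with no colonies. Duplicates, repeated three times; values in μg/ml.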
(In broth dilution the organism is exposed to a series of concentrations in liquid medium.)

The subject of test [2] is Escherichia coli. The experiment in a line: Antibacterial activity against Escherichia coli after 24 hrs by broth dilution method. It counts as functional. In outline:
as §1

Test [3] relates to HepG2. Kind of test: Cytotoxicity against human HepG2 cells after 48 hrs by sulforhodamine B assay. The format is functional, cell-based. The settings on record: HepG2, 48 h. Put shortly: (§2)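 SRB assay. Cells seeded at 10⁴ cells/well and left 24 h to attach. Exposed to 0, 1, 2.5, 5 and 10 μg/ml for 48 h at 37 °C in humidified 5% CO₂. Fixed with trichloroacetic acid and stained 30 min with 0.4% SRB in 1% acetic acid. Washed with 1% acetic acid; bound dye extracted with Tris EDTA and absorbance read. IC50 taken from surviving fraction versus concentration curves.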
Background: In SRB staining, fixed cells bind dye roughly in proportion to their protein.

For test [4], the system named is HCT-116. The experiment in a line: Cytotoxicity against human HCT116 cells after 48 hrs by sulforhodamine B assay. The format is functional, cell-based. The settings on record: HCT-116, 48 h. Put shortly: as §2

Values after ≈ are worked out from the molar mass of the structure shown.

In general, MBC refers to the smallest concentration meeting the test's criterion for killing. A word on the MIC: it is the lowest concentration that inhibits growth of the organism. Higher therefore signals weaker potency. A word on the IC50: it is the concentration that gives 50% inhibition.

With `Nn1c(S)nnc1-c1ccc([N+](=O)[O-])o1`, the MBC in test [1] and in test [2] was 200 µg/mL (≈ 880 µM) throughout. For the same molecule, the values for the MIC in test [1] and in test [2] were 50 µg/mL (≈ 220 µM) and 25 µg/mL (≈ 110 µM), respectively.
On to `O=[N+]([O-])c1ccc(-c2nnc3n2NC(c2ccc[nH]2)S3)o1` (stereo unspecified), for which, in test [1], the MBC was 200 µg/mL (≈ 657 µM) and the minimal inhibitory concentration (MIC) was determined as 25 µg/mL (≈ 82.2 µM). Further, in test [2], the minimal bactericidal concentration (MBC) was found to be 200 µg/mL (≈ 657 µM) and the MIC stood at 25 µg/mL (≈ 82.2 µM).
In test [1], `O=[N+]([O-])c1ccc(-c2nnc3n2NC(c2ccco2)S3)o1` (stereo unspecified) registered an MBC of 200 µg/mL (≈ 655 µM) and an MIC of 25 µg/mL (≈ 81.9 µM). In test [2], this molecule had an MBC of 200 µg/mL (≈ 655 µM) and an MIC of 25 µg/mL (≈ 81.9 µM).
As for `O=[N+]([O-])c1ccc(-c2nnc3n2NC(c2ccc([N+](=O)[O-])o2)S3)o1` (stereo unspecified), the minimal bactericidal concentration (MBC) in test [1] and in test [2] was 200 µg/mL (≈ 571 µM) each time. For the same molecule, the MIC in test [1] and in test [2] was 25 µg/mL (≈ 71.4 µM) throughout.
In test [1], `O=[N+]([O-])c1ccc(-c2nnc3n2NC(c2cccs2)S3)o1` (stereo unspecified) displayed an MBC of 200 µg/mL (≈ 622 µM) and an MIC of 25 µg/mL (≈ 77.8 µM). Further, in test [2], the MBC turned out to be 200 µg/mL (≈ 622 µM) and the MIC amounted to 50 µg/mL (≈ 156 µM).
With `O=[N+]([O-])c1ccc(-c2nnc3n2NC(c2ccc([N+](=O)[O-])s2)S3)o1` (stereo unspecified), the MBC in test [1] and in test [2] was 200 µg/mL (≈ 546 µM) in each case. Moreover, the minimum inhibitory concentration (MIC) in test [1] came to 25 µg/mL (≈ 68.2 µM); in test [2], 50 µg/mL (≈ 136 µM).
Turning to `CCNc1nn2c(-c3ccc([N+](=O)[O-])o3)nnc2s1`, in test [1], the MBC stood at 100 µg/mL (≈ 357 µM) and the MIC amounted to 25 µg/mL (≈ 89.2 µM). Besides, in test [2], the MBC stood at 200 µg/mL (≈ 714 µM) and the lowest concentration to inhibit growth (MIC) was 25 µg/mL (≈ 89.2 µM).
On to `CCCCNc1nn2c(-c3ccc([N+](=O)[O-])o3)nnc2s1`, for which the minimum bactericidal concentration (MBC) came out at 200 µg/mL (≈ 649 µM) in test [1] and 100 µg/mL (≈ 324 µM) in test [2]. The MIC in test [1] and in test [2] was 25 µg/mL (≈ 81.1 µM) each time.
`O=[N+]([O-])c1ccc(-c2nnc3sc(Nc4ccccc4)nn23)o1`: the half-inhibitory concentration (IC50) is 4.23 µg/mL (≈ 12.9 µM) in test [3] and 4.38 µg/mL (≈ 13.3 µM) in test [4]. The minimal bactericidal concentration (MBC) in test [1] was 50 µg/mL (≈ 152 µM); in test [2] it was 100 µg/mL (≈ 305 µM). Further, the values for the MIC in test [1] and in test [2] were 25 µg/mL (≈ 76.1 µM) and 50 µg/mL (≈ 152 µM), respectively.
`O=[N+]([O-])c1ccc(-c2nnc3sc(Nc4ccc(F)cc4)nn23)o1`: the figures for the IC50 in test [3] and in test [4] were 11.3 µg/mL (≈ 32.6 µM) and 8.91 µg/mL (≈ 25.7 µM), respectively. Besides, the minimal bactericidal concentration (MBC) in test [1] was found to be 50 µg/mL (≈ 144 µM); in test [2] it was 100 µg/mL (≈ 289 µM). The minimal inhibitory concentration (MIC) in test [1] and in test [2] was 25 µg/mL (≈ 72.2 µM) throughout.
On to `CCc1ccc(Nc2nn3c(-c4ccc([N+](=O)[O-])o4)nnc3s2)cc1`, for which the IC50 was 3.78 µg/mL (≈ 10.6 µM) in test [3] and 6.65 µg/mL (≈ 18.7 µM) in test [4]. Moreover, the MBC in test [1] and in test [2] was 50 µg/mL (≈ 140 µM) throughout. The minimal inhibitory concentration (MIC) in test [1] and in test [2] was 25 µg/mL (≈ 70.2 µM) throughout.
In the case of `O=[N+]([O-])c1ccc(-c2nnc3n2N=C(c2ccccc2)CS3)o1`, in test [1], the MBC amounted to 200 µg/mL (≈ 611 µM) and it took 100 µg/mL (≈ 306 µM) to inhibit growth (MIC). In addition, in test [2], the minimum bactericidal concentration (MBC) is 200 µg/mL (≈ 611 µM) and the MIC was determined as 50 µg/mL (≈ 153 µM).
In test [1], `O=[N+]([O-])c1ccc(-c2nnc3n2N=C(c2ccc(Cl)cc2)CS3)o1` registered a minimum bactericidal concentration (MBC) of 200 µg/mL (≈ 553 µM) and an MIC of 25 µg/mL (≈ 69.1 µM). Further, in test [2], the minimum bactericidal concentration (MBC) is 200 µg/mL (≈ 553 µM) and the minimal inhibitory concentration (MIC) was 25 µg/mL (≈ 69.1 µM).
In test [1], `O=[N+]([O-])c1ccc(-c2nnc3n2N=C(c2ccc(Br)cc2)CS3)o1` came in with an MBC of 200 µg/mL (≈ 492 µM) and a minimum inhibitory concentration (MIC) of 25 µg/mL (≈ 61.5 µM). In test [2], this molecule showed a minimal bactericidal concentration (MBC) of 200 µg/mL (≈ 492 µM) and a minimum inhibitory concentration (MIC) of 25 µg/mL (≈ 61.5 µM).
Turning to `O=[N+]([O-])c1ccc(C2=Nn3c(nnc3-c3ccc([N+](=O)[O-])o3)SC2)cc1`, in test [1], the minimal bactericidal concentration (MBC) worked out at 100 µg/mL (≈ 269 µM) and the MIC stood at 50 µg/mL (≈ 134 µM). In test [2], this molecule registered an MBC of 200 µg/mL (≈ 537 µM) and an MIC of 25 µg/mL (≈ 67.1 µM).
For the molecule `COc1ccc(C2=Nn3c(nnc3-c3ccc([N+](=O)[O-])o3)SC2)cc1`, in test [1], the MBC stood at 200 µg/mL (≈ 560 µM) and the minimum inhibitory concentration (MIC) was determined as 50 µg/mL (≈ 140 µM). Besides, in test [2], the MBC worked out at 200 µg/mL (≈ 560 µM) and the minimal inhibitory concentration (MIC) worked out at 25 µg/mL (≈ 70 µM).
As to `CC1(C)S[C@@H]2[C@H](NC(=O)[C@H](N)c3ccccc3)C(=O)N2[C@H]1C(=O)O` [AMPICILLIN], the MBC turned out to be 50 µg/mL (≈ 143 µM) in test [1] and 25 µg/mL (≈ 71.5 µM) in test [2]. The minimal inhibitory concentration (MIC) was determined as 25 µg/mL (≈ 71.5 µM) in test [1] and 12.5 µg/mL (≈ 35.8 µM) in test [2].
In the case of `COc1cccc2c1C(=O)c1c(O)c3c(c(O)c1C2=O)C[C@@](O)(C(=O)CO)C[C@@H]3O[C@H]1C[C@H](N)[C@H](O)[C@H](C)O1` [DOXORUBICIN], the IC50 turned out to be 5.5 µg/mL (≈ 10.1 µM) in test [3] and 3.73 µg/mL (≈ 6.86 µM) in test [4].
